Measured values from ChEMBL document CHEMBL4138284, “Biomimetic Stereoselective Sulfa-Michael Addition Leads to Platensimycin and Platencin Sulfur Analogues against Methicillin-Resistant Staphylococcus aureus” (J Nat Prod, 2018).
Converted amounts (≈) assume the structure as drawn.

Test system: Staphylococcus aureus
Test: Antibacterial activity against methicillin-resistant Staphylococcus aureus isolate 7 incubated overnight by agar dilution method
Assay type: functional
In short: (§1)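 MIC by agar dilution. Strains were grown overnight in LB broth and diluted, then about 10^4 CFU (2 μL spots) were spotted onto LB agar plates containing test compound at 0.5 to 8 μg mL−1 agar. Plates were incubated overnight at 37 °C and inspected for growth. Clinical MSSA and MRSA isolates came from local hospitals.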

Structure (SMILES)	MIC [µg/mL]
CC(=O)S[C@H]1CC(=O)[C@@](C)(CCC(=O)Nc2c(O)ccc(C(=O)O)c2O)[C@@H]2[C@@H]3C[C@H]4C[C@]12C[C@]4(C)O3	4 (≈ 7.73 µM)
C[C@]12C[C@]34C[C@@H]1C[C@H](O2)[C@H]3[C@](C)(CCC(=O)Nc1c(O)ccc(C(=O)O)c1O)C(=O)C[C@@H]4SC(=O)c1ccc(C(F)(F)F)cc1	2 (≈ 3.09 µM)
C[C@]12C[C@]34C[C@@H]1C[C@H](O2)[C@H]3[C@](C)(CCC(=O)Nc1c(O)ccc(C(=O)O)c1O)C(=O)C[C@@H]4SC(=O)c1ccc(Br)cc1	1 (≈ 1.52 µM)

Test system: Staphylococcus aureus
Test: Antibacterial activity against methicillin-resistant Staphylococcus aureus isolate 5 incubated overnight by agar dilution method
Assay type: functional
In short: as §1

Structure (SMILES)	MIC [µg/mL]
CC(=O)S[C@H]1CC(=O)[C@@](C)(CCC(=O)Nc2c(O)ccc(C(=O)O)c2O)[C@@H]2[C@@H]3C[C@H]4C[C@]12C[C@]4(C)O3	2 (≈ 3.86 µM)
C[C@]12C[C@]34C[C@@H]1C[C@H](O2)[C@H]3[C@](C)(CCC(=O)Nc1c(O)ccc(C(=O)O)c1O)C(=O)C[C@@H]4SC(=O)c1ccc(C(F)(F)F)cc1	2 (≈ 3.09 µM)
C[C@]12C[C@]34C[C@@H]1C[C@H](O2)[C@H]3[C@](C)(CCC(=O)Nc1c(O)ccc(C(=O)O)c1O)C(=O)C[C@@H]4SC(=O)c1ccc(Br)cc1	2 (≈ 3.04 µM)

Test system: Staphylococcus aureus
Test: Antibacterial activity against methicillin-sensitive Staphylococcus aureus isolate 4 incubated overnight by agar dilution method
Assay type: functional
In short: as §1

Structure (SMILES)	MIC [µg/mL]
CC(=O)S[C@H]1CC(=O)[C@@](C)(CCC(=O)Nc2c(O)ccc(C(=O)O)c2O)[C@@H]2[C@@H]3C[C@H]4C[C@]12C[C@]4(C)O3	2 (≈ 3.86 µM)
C[C@]12C[C@]34C[C@@H]1C[C@H](O2)[C@H]3[C@](C)(CCC(=O)Nc1c(O)ccc(C(=O)O)c1O)C(=O)C[C@@H]4SC(=O)c1ccc(C(F)(F)F)cc1	1 (≈ 1.54 µM)
C[C@]12C[C@]34C[C@@H]1C[C@H](O2)[C@H]3[C@](C)(CCC(=O)Nc1c(O)ccc(C(=O)O)c1O)C(=O)C[C@@H]4SC(=O)c1ccc(Br)cc1	1 (≈ 1.52 µM)

Test system: Staphylococcus aureus
Test: Antibacterial activity against methicillin-resistant Staphylococcus aureus isolate 8 incubated overnight by agar dilution method
Assay type: functional
In short: as §1

Structure (SMILES)	MIC [µg/mL]
CC(=O)S[C@H]1CC(=O)[C@@](C)(CCC(=O)Nc2c(O)ccc(C(=O)O)c2O)[C@@H]2[C@@H]3C[C@H]4C[C@]12C[C@]4(C)O3	2 (≈ 3.86 µM)
C[C@]12C[C@]34C[C@@H]1C[C@H](O2)[C@H]3[C@](C)(CCC(=O)Nc1c(O)ccc(C(=O)O)c1O)C(=O)C[C@@H]4SC(=O)c1ccc(C(F)(F)F)cc1	1 (≈ 1.54 µM)
C[C@]12C[C@]34C[C@@H]1C[C@H](O2)[C@H]3[C@](C)(CCC(=O)Nc1c(O)ccc(C(=O)O)c1O)C(=O)C[C@@H]4SC(=O)c1ccc(Br)cc1	1 (≈ 1.52 µM)

Test system: Staphylococcus aureus
Test: Antibacterial activity against methicillin-sensitive Staphylococcus aureus isolate 2 incubated overnight by agar dilution method
Assay type: functional
In short: as §1

Structure (SMILES)	MIC [µg/mL]
CC(=O)S[C@H]1CC(=O)[C@@](C)(CCC(=O)Nc2c(O)ccc(C(=O)O)c2O)[C@@H]2[C@@H]3C[C@H]4C[C@]12C[C@]4(C)O3	2 (≈ 3.86 µM)
C[C@]12C[C@]34C[C@@H]1C[C@H](O2)[C@H]3[C@](C)(CCC(=O)Nc1c(O)ccc(C(=O)O)c1O)C(=O)C[C@@H]4SC(=O)c1ccc(C(F)(F)F)cc1	1 (≈ 1.54 µM)
C[C@]12C[C@]34C[C@@H]1C[C@H](O2)[C@H]3[C@](C)(CCC(=O)Nc1c(O)ccc(C(=O)O)c1O)C(=O)C[C@@H]4SC(=O)c1ccc(Br)cc1	1 (≈ 1.52 µM)

Test system: Staphylococcus aureus
Test: Antibacterial activity against methicillin-resistant Staphylococcus aureus isolate 9 incubated overnight by agar dilution method
Assay type: functional
In short: as §1

Structure (SMILES)	MIC [µg/mL]
CC(=O)S[C@H]1CC(=O)[C@@](C)(CCC(=O)Nc2c(O)ccc(C(=O)O)c2O)[C@@H]2[C@@H]3C[C@H]4C[C@]12C[C@]4(C)O3	2 (≈ 3.86 µM)
C[C@]12C[C@]34C[C@@H]1C[C@H](O2)[C@H]3[C@](C)(CCC(=O)Nc1c(O)ccc(C(=O)O)c1O)C(=O)C[C@@H]4SC(=O)c1ccc(C(F)(F)F)cc1	1 (≈ 1.54 µM)
C[C@]12C[C@]34C[C@@H]1C[C@H](O2)[C@H]3[C@](C)(CCC(=O)Nc1c(O)ccc(C(=O)O)c1O)C(=O)C[C@@H]4SC(=O)c1ccc(Br)cc1	1 (≈ 1.52 µM)

Test system: Staphylococcus aureus
Test: Antibacterial activity against methicillin-resistant Staphylococcus aureus isolate 10 incubated overnight by agar dilution method
Assay type: functional
In short: as §1

Structure (SMILES)	MIC [µg/mL]
CC(=O)S[C@H]1CC(=O)[C@@](C)(CCC(=O)Nc2c(O)ccc(C(=O)O)c2O)[C@@H]2[C@@H]3C[C@H]4C[C@]12C[C@]4(C)O3	2 (≈ 3.86 µM)
C[C@]12C[C@]34C[C@@H]1C[C@H](O2)[C@H]3[C@](C)(CCC(=O)Nc1c(O)ccc(C(=O)O)c1O)C(=O)C[C@@H]4SC(=O)c1ccc(C(F)(F)F)cc1	1 (≈ 1.54 µM)
C[C@]12C[C@]34C[C@@H]1C[C@H](O2)[C@H]3[C@](C)(CCC(=O)Nc1c(O)ccc(C(=O)O)c1O)C(=O)C[C@@H]4SC(=O)c1ccc(Br)cc1	1 (≈ 1.52 µM)

Test system: Staphylococcus aureus
Test: Antibacterial activity against methicillin-sensitive Staphylococcus aureus isolate 1 incubated overnight by agar dilution method
Assay type: functional
In short: as §1

Structure (SMILES)	MIC [µg/mL]
CC(=O)S[C@H]1CC(=O)[C@@](C)(CCC(=O)Nc2c(O)ccc(C(=O)O)c2O)[C@@H]2[C@@H]3C[C@H]4C[C@]12C[C@]4(C)O3	2 (≈ 3.86 µM)
C[C@]12C[C@]34C[C@@H]1C[C@H](O2)[C@H]3[C@](C)(CCC(=O)Nc1c(O)ccc(C(=O)O)c1O)C(=O)C[C@@H]4SC(=O)c1ccc(C(F)(F)F)cc1	0.5 (≈ 0.772 µM)
C[C@]12C[C@]34C[C@@H]1C[C@H](O2)[C@H]3[C@](C)(CCC(=O)Nc1c(O)ccc(C(=O)O)c1O)C(=O)C[C@@H]4SC(=O)c1ccc(Br)cc1	1 (≈ 1.52 µM)

Test system: Staphylococcus aureus
Test: Antibacterial activity against Staphylococcus aureus ATCC 29213 incubated overnight by agar dilution method
Assay type: functional
In short: as §1

Structure (SMILES)	MIC [µg/mL]
CC(=O)S[C@H]1CC(=O)[C@@](C)(CCC(=O)Nc2c(O)ccc(C(=O)O)c2O)[C@@H]2[C@@H]3C[C@H]4C[C@]12C[C@]4(C)O3	2 (≈ 3.86 µM)
C[C@]12C[C@]34C[C@@H]1C[C@H](O2)[C@H]3[C@](C)(CCC(=O)Nc1c(O)ccc(C(=O)O)c1O)C(=O)C[C@@H]4SC(=O)c1ccc(C(F)(F)F)cc1	1 (≈ 1.54 µM)
C[C@]12C[C@]34C[C@@H]1C[C@H](O2)[C@H]3[C@](C)(CCC(=O)Nc1c(O)ccc(C(=O)O)c1O)C(=O)C[C@@H]4SC(=O)c1ccc(Br)cc1	1 (≈ 1.52 µM)

Test system: Staphylococcus aureus
Test: Antibacterial activity against methicillin-sensitive Staphylococcus aureus isolate 3 incubated overnight by agar dilution method
Assay type: functional
In short: as §1

Structure (SMILES)	MIC [µg/mL]
CC(=O)S[C@H]1CC(=O)[C@@](C)(CCC(=O)Nc2c(O)ccc(C(=O)O)c2O)[C@@H]2[C@@H]3C[C@H]4C[C@]12C[C@]4(C)O3	2 (≈ 3.86 µM)
C[C@]12C[C@]34C[C@@H]1C[C@H](O2)[C@H]3[C@](C)(CCC(=O)Nc1c(O)ccc(C(=O)O)c1O)C(=O)C[C@@H]4SC(=O)c1ccc(C(F)(F)F)cc1	1 (≈ 1.54 µM)
C[C@]12C[C@]34C[C@@H]1C[C@H](O2)[C@H]3[C@](C)(CCC(=O)Nc1c(O)ccc(C(=O)O)c1O)C(=O)C[C@@H]4SC(=O)c1ccc(Br)cc1	1 (≈ 1.52 µM)

Test system: Staphylococcus aureus
Test: Antibacterial activity against methicillin-resistant Staphylococcus aureus isolate 6 incubated overnight by agar dilution method
Assay type: functional
In short: as §1

Structure (SMILES)	MIC [µg/mL]
CC(=O)S[C@H]1CC(=O)[C@@](C)(CCC(=O)Nc2c(O)ccc(C(=O)O)c2O)[C@@H]2[C@@H]3C[C@H]4C[C@]12C[C@]4(C)O3	2 (≈ 3.86 µM)
C[C@]12C[C@]34C[C@@H]1C[C@H](O2)[C@H]3[C@](C)(CCC(=O)Nc1c(O)ccc(C(=O)O)c1O)C(=O)C[C@@H]4SC(=O)c1ccc(C(F)(F)F)cc1	1 (≈ 1.54 µM)
C[C@]12C[C@]34C[C@@H]1C[C@H](O2)[C@H]3[C@](C)(CCC(=O)Nc1c(O)ccc(C(=O)O)c1O)C(=O)C[C@@H]4SC(=O)c1ccc(Br)cc1	1 (≈ 1.52 µM)

Test system: Staphylococcus aureus
Test: Antibacterial activity against methicillin-resistant Staphylococcus aureus isolate 11 incubated overnight by agar dilution method
Assay type: functional
In short: as §1

Structure (SMILES)	MIC [µg/mL]
CC(=O)S[C@H]1CC(=O)[C@@](C)(CCC(=O)Nc2c(O)ccc(C(=O)O)c2O)[C@@H]2[C@@H]3C[C@H]4C[C@]12C[C@]4(C)O3	4 (≈ 7.73 µM)
C[C@]12C[C@]34C[C@@H]1C[C@H](O2)[C@H]3[C@](C)(CCC(=O)Nc1c(O)ccc(C(=O)O)c1O)C(=O)C[C@@H]4SC(=O)c1ccc(C(F)(F)F)cc1	2 (≈ 3.09 µM)
C[C@]12C[C@]34C[C@@H]1C[C@H](O2)[C@H]3[C@](C)(CCC(=O)Nc1c(O)ccc(C(=O)O)c1O)C(=O)C[C@@H]4SC(=O)c1ccc(Br)cc1	2 (≈ 3.04 µM)
